Reference: ChEMBL document CHEMBL1126243, “A novel class of cardiotonic agents: synthesis and biological evaluation of 5-substituted 3,6-dihydrothiadiazin-2-ones with cyclic AMP phosphodiesterase inhibiting and myofibrillar calcium sensitizing properties” (J Med Chem, 1992)

Columns and labels:
Canis familiaris [1] = assay: Peak response for contractility was determined in conscious Dog at the dose of 30 ug/kg by peroral administration and measured as% changes of control; settings: route oral
Canis familiaris [2] = assay: Peak response for heart rate was determined in conscious Dog at the dose of 30 ug/kg by peroral administration and measured as% changes of control; settings: route oral
[3] = system: cardiac myofibrillar ATPase (Canis familiaris); assay: Shift induced by 30 uM of compound, of the [Ca2+] concentration required for half-maximal activation of the canine cardiac myofibrillar ATPase; settings: Canis lupus familiaris
[4] = Inhibition of dog left ventricle sarcoplasmic reticulum bound low-Km cAMP phosphodiesterase; parameters: species or system Canis lupus familiaris
Summary of the method: (§1)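 SR vesicles from dog left ventricle, isolated on a sucrose gradient after Ca2+ oxalate loading. Radiochemical assay at 30 °C with 1 µM [3H]cAMP, 12 mM Tris-HCl, 0.5 mM MgCl2, 137 mM NaCl and 20 mM glucose; products separated on Dowex after 5'-nucleotidase step. Less than 25% substrate hydrolysed. Triplicates at 10 concentrations (10^-9–10^-4 M), DMSO 1%. IC50 from Hill plot of mean curve over at least 3 preparations.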

[5] = system: cardiac myofibrillar ATPase (Canis familiaris); assay: Shift induced by 10 uM of compound, of the [Ca2+] concentration required for half-maximal activation of the canine cardiac myofibrillar ATPase; settings: Canis lupus familiaris
[6] = system: cardiac myofibrillar ATPase (Canis familiaris); assay: Shift induced by 3 uM of compound, of the [Ca2+] concentration required for half-maximal activation of the canine cardiac myofibrillar ATPase; settings: Canis lupus familiaris
[7] = system: cardiac myofibrillar ATPase (Canis familiaris); assay: Shift induced by 1 uM of compound, of the [Ca2+] concentration required for half-maximal activation of the canine cardiac myofibrillar ATPase; settings: Canis lupus familiaris
[8] = system: cardiac myofibrillar ATPase (Canis familiaris); assay: Shift induced by 100 uM of compound, of the [Ca2+] concentration required for half-maximal activation of the canine cardiac myofibrillar ATPase; settings: Canis lupus familiaris
[9] = target: Phosphodiesterase; PDE3 & PDE4; assay: Inhibition of dog left ventricle sarcoplasmic reticulum bound low-Km c-AMP phosphodiesterase; assay type: protein assay, Canis lupus familiaris
Summary of the method: as §1

[10] = system: cardiac myofibrillar ATPase (Canis familiaris); assay: Change in calcium-induced activation of canine cardiac myofibrillar ATPase at 200 uM; settings: Canis lupus familiaris
[11] = system: cardiac myofibrillar ATPase (Canis familiaris); assay: Shift induced by 200 uM of compound, of the [Ca2+] concentration required for half-maximal activation of the canine cardiac myofibrillar ATPase; settings: Canis lupus familiaris
[12] = system: cardiac myofibrillar ATPase (Canis familiaris); assay: c[Ca2+] concentration required for half-maximal activation of the cardiac myofibrillar ATPase at 100 uM dose of the compound; settings: Canis lupus familiaris
[13] = system: cardiac myofibrillar ATPase (Canis familiaris); assay: c[Ca2+] concentration required for half-maximal activation of the cardiac myofibrillar ATPase at 30 uM dose of the compound; settings: Canis lupus familiaris

| Delta pCa50 [3] | IC50 [9] | Delta pCa50 [10] | SMILES | other results |
| --- | --- | --- | --- | --- |
| 0.24 |  |  | CC1SC(=O)NN=C1c1ccc2c(c1)C(C)(C)NC(=O)N2 (stereo not given) | Change (Canis familiaris [1]): 38%; Change (Canis familiaris [2]): 9% |
|  |  |  | COc1cc([S+](C)[O-])ccc1-c1nc2cccnc2[nH]1 (stereo not given) [SULMAZOLE] | IC50 [4]: 140000 nM |
| 0 |  |  | O=C1CCc2cc(C3=NNC(=O)SC3)ccc2N1 |  |
| 0.76 |  |  | CC1SC(=O)NN=C1c1ccc2c(c1)C1(SCCCS1)C(=O)N2 (stereo not given) | IC50 [4]: 260 nM; Delta pCa50 [5]: 0.65; Delta pCa50 [6]: 0.48; Delta pCa50 [7]: 0.12 |
| 0.33 |  |  | CC1SC(=O)NN=C1c1ccc2c(c1)CC(C)(C)C(=O)N2 (stereo not given) | Change (Canis familiaris [1]): 26%; Change (Canis familiaris [2]): 24% |
| 0.57 |  |  | CC1SC(=O)NN=C1c1ccc2c(c1)C1(SCCS1)C(=O)N2 (stereo not given) | IC50 [4]: 350 nM |
|  | 240 nM |  | CC1CC(=O)NN=C1c1ccc2c(c1)C(C)(C)C(=O)N2 (stereo not given) | Delta pCa50 [8]: -0.09 |
| 0.45 |  |  | CC1SC(=O)NN=C1c1ccc2c(c1)C(C)(C)CC(=O)N2 (stereo not given) | Change (Canis familiaris [1]): 21%; Change (Canis familiaris [2]): 5% |
| 0.37 | 1400 nM |  | CC1SC(=O)NN=C1c1ccc2c(c1)C1(CCCS1)C(=O)N2 (stereo not given) |  |
|  | 1200 nM | 0.39 | CSC1(C)C(=O)Nc2ccc(C3=NNC(=O)SC3)cc21 (stereo not given) |  |
| -0.06 | 3300 nM |  | Cc1cc2c(cc1C1=NNC(=O)SC1C)C(C)(C)C(=O)N2 (stereo not given) |  |
|  |  |  | CSC1(C)C(=O)Nc2ccc(C3=NNC(=O)SC3C)cc21 (stereo not given) | Delta pCa50 [11]: 0.33 |
|  | 960 nM |  | CC1OC(=O)NN=C1c1ccc2c(c1)C(C)(C)C(=O)N2 (stereo not given) | Delta pCa50 [8]: 0.04 |
| -0.07 |  |  | Cc1c(C2=NNC(=O)SC2C)ccc2c1C(C)(C)C(=O)N2 (stereo not given) | IC50 [4]: 9200 nM |
| 0.39 | 1300 nM |  | CC1SC(=O)NN=C1c1ccc2c(c1)C1(CCCCC1)C(=O)N2 (stereo not given) |  |
|  |  | 0.28 | CSC1C(=O)Nc2ccc(C3=NNC(=O)SC3)cc21 (stereo not given) |  |

| Delta pCa50 [3] | IC50 [9] | Delta pCa50 [10] | SMILES | other results |
| --- | --- | --- | --- | --- |
|  |  | 0.07 | CSC1(C)C(=O)Nc2ccc(C3=NNC(=O)CC3)cc21 (stereo not given) |  |
| 0.15 |  |  | CC1SC(=O)NN=C1c1ccc2c(c1)C(C)(C)OC(=O)N2 (stereo not given) | Change (Canis familiaris [1]): 67%; Change (Canis familiaris [2]): 13% |
| 0.35 | 1100 nM |  | CC1SC(=O)NN=C1c1ccc2c(c1)C1(CCCC1)C(=O)N2 (stereo not given) |  |
|  |  | 0.11 | CSC1(C)C(=O)Nc2ccc(C3=NNC(=O)CC3C)cc21 (stereo not given) |  |
|  | 330 nM | 0.31 | CC1SC(=O)NN=C1c1ccc2c(c1)C(C)(C)C(=O)N2 (stereo not given) | Delta pCa50 [12]: 0.24; Change (Canis familiaris [1]): 73%; Delta pCa50 [13]: 0.09; Change (Canis familiaris [2]): 8% |
|  | 520 nM | 0.16 | CC1(C)C(=O)Nc2cc3[nH]c(-c4ccncc4)nc3cc21 [ADIBENDAN] |  |
|  |  | 0.15 | CC1C(=O)Nc2ccc(C3=NNC(=O)SC3)cc21 (stereo not given) |  |
| 0.14 | 36 nM |  | CC1SC(=O)NN=C1c1ccc2c(c1)C1(CC1)C(=O)N2 (stereo not given) |  |
|  | 66000 nM | -0.02 | CC1(C)SC(=O)NN=C1c1ccc2c(c1)C(C)(C)C(=O)N2 |  |
|  |  | 0.16 | CC1(C)C(=O)Nc2ccc(C3=NNC(=O)SC3)cc21 |  |
| 0.26 |  |  | Cc1cc(C2=NNC(=O)SC2C)cc2c1NC(=O)C2(C)C (stereo not given) | IC50 [4]: 240 nM |
|  |  | 0.08 | O=C1Cc2cc(C3=NNC(=O)SC3)ccc2N1 |  |
|  | 18000 nM | 0.1 | Cc1nc(O)c(N)cc1-c1ccccc1 |  |
|  |  |  | CC1(C)C(=O)Nc2ccc(C3=NNC(=O)CC3)cc21 | Delta pCa50 [11]: -0.04 |
|  | 170 nM |  | CC1NC(=O)NN=C1c1ccc2c(c1)C(C)(C)C(=O)N2 (stereo not given) | Delta pCa50 [8]: -0.04 |

| SMILES | Delta pCa50 [3] | IC50 [9] | Delta pCa50 [10] | other results |
| --- | --- | --- | --- | --- |
| CC1[Se]C(=O)NN=C1c1ccc2c(c1)C(C)(C)C(=O)N2 (stereo not given) |  | 540 nM |  | Delta pCa50 [8]: 0.3 |
